Ten molecules from publication PMC3049929 (Journal of medicinal chemistry, 2008) can be followed below.

The structures appear in SMILES notation.

Assay [1] relates to P. falciparum K1 (chloroquine-resistant, pyrimethamine-resistant). Format: cell-based. The settings on record: Plasmodium falciparum, K1, Erythrocyte, 48 h, read-out: ED50 (nM) K1. The method in brief: (§1)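 Parasites cultured in type A+ human erythrocytes (2% hematocrit) in RPMI-1640 with 20% heat-inactivated type A+ human plasma, under 5% CO2/5% O2/90% N2. Test compound in DMSO added to culture at 0.5% parasitemia and 0.5% hematocrit. Incubated 37 °C for 48 h, then [8-3H]hypoxanthine (0.3 µCi) added for a further 24 h. Cells harvested to filter mats and counted by β-scintillation. Uninfected-erythrocyte background subtracted; DMSO-only wells taken as 100% growth. ED50 from linear regression of incorporation vs concentration.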

In assay [2] the test system is P. falciparum 3D7 (chloroquine-sensitive). The assay is classed as cell-based. The settings on record: Plasmodium falciparum, 3D7, Erythrocyte, 48 h, read-out: ED50 (nM) 3D7. The method in brief: as §1
Assay [3] deals with PfPFT (P. falciparum protein farnesyltransferase) (Plasmodium falciparum, UniProt Q5EI73+Q5EI74). The assay is described as follows: PfPFT [3H] scintillation proximity assay. The assay is classed as biochemical. To be noted: for inhibition at 0.05 µM: read-out: Inhibition of PfFTase (%) 50 nM. In general terms: Scintillation proximity formats need no separation of bound from free tracer.

Take `Cn1cnc(S(=O)(=O)N(CCCN(Cc2cncn2C)c2ccc(C#N)cc2)CC2CCN(C(=O)OC(C)(C)C)CC2)c1` [2d, [N-(N-tert-Butoxycarbonylpiperidin-4-ylmethyl)-N-3-{(4-cyanophenyl)(3-methyl-3H-imidazol-4-ylmethyl)amino}propyl]-1-methyl-1H-imidazole-4-sulfonamide]: the IC50 in assay [1] was 190 nM; in assay [2], 330 nM.
Turning to `Cn1cnc(S(=O)(=O)N(Cc2ccccc2)CC(C)(C)N(Cc2cncn2C)c2ccc(C#N)cc2)c1` [3a, [N-Benzyl-N-{(4-cyanophenyl)(3-methyl-3H-imidazol-4-ylmethyl)amino}-2,2-dimethylethyl]-1-methyl-1H-imidazole-4-sulfonamide], the IC50 in assay [1] came out at 55 nM; in assay [2], 160 nM.
As for `Cc1ccccc1CN(CC(C)(C)N(Cc1cncn1C)c1ccc(C#N)cc1)S(=O)(=O)c1cn(C)cn1` [3b, [N-(2-Methylbenzyl)-N-{(4-cyanophenyl)(3-methyl-3H-imidazol-4-ylmethyl)amino}-2,2-dimethylethyl]-1-methyl-1H-imidazole-4-sulfonamide], the IC50 in assay [1] turned out to be 75 nM; in assay [2] it was 210 nM.
Consider `Cn1cnc(S(=O)(=O)N(CC2CCN(C(=O)OC(C)(C)C)CC2)CC(C)(C)N(Cc2cncn2C)c2ccc(C#N)cc2)c1` [3d, [N-(N-tert-Butoxycarbonylpiperidin-4-ylmethyl)-N-{(4-cyanophenyl)(3-methyl-3H-imidazol-4-ylmethyl)amino}-2,2-dimethylethyl]-1-methyl-1H-imidazole-4-sulfonamide], for which the IC50 in assay [1] came to 250 nM; in assay [2], 400 nM.
`Cn1cnc(S(=O)(=O)N(CC2CCN(c3ncccn3)CC2)CC(C)(C)N(Cc2cncn2C)c2ccc(C#N)cc2)c1` [3e, [N-{N-(2-Pyrimidinyl)-piperidin-4-ylmethyl}-N-{(4-cyanophenyl)(3-methyl-3H-imidazol-4-ylmethyl)amino}-2,2-dimethylethyl]-1-methyl-1H-imidazole-4-sulfonamide]: the results for the IC50 in assay [1] and in assay [2] were 75 nM and 180 nM, respectively.
Turning to `Cn1cnc(S(=O)(=O)N(CC(=O)N(Cc2cncn2C)c2ccc(C#N)cc2)Cc2ccccc2)c1` [4a, 2-[Benzyl(1-methyl-1H-imidazole-4-sulfonyl)amino]-N-(4-cyanophenyl)-N-(3-methyl-3H-imidazol-4-ylmethyl)acetamide], in assay [3], the inhibition at 0.05 µM came out at 0%.
Turning to `Cn1cnc(S(=O)(=O)N(CC(=O)N(Cc2cncn2C)c2ccc(C#N)cc2)CC2CCN(C(=O)OC(C)(C)C)CC2)c1` [4d, 2-[(N-tert-Butoxycarbonylpiperidin-4-ylmethyl)(1-methyl-1H-imidazole-4-sulfonyl)amino]-N-(4-cyanophenyl)-N-(3-methyl-3H-imidazol-4-ylmethyl)acetamide], in assay [3], the inhibition at 0.05 µM was found to be 0%.
Consider `Cn1cnc(S(=O)(=O)N(CCC(=O)N(Cc2cncn2C)c2ccc(C#N)cc2)Cc2ccccc2)c1` [5a, 3-[Benzyl-(1-methyl-1H-imidazole-4-sulfonyl)amino]-N-(4-cyanophenyl)-N-(3-methyl-3H-imidazol-4-ylmethyl)propanamide], for which the inhibition at 0.05 µM in assay [3] was 0%.
For `Cn1cnc(S(=O)(=O)N(CCC(=O)N(Cc2cncn2C)c2ccc(C#N)cc2)CC2CCN(C(=O)OC(C)(C)C)CC2)c1` [5d, 3-[(N-tert-Butoxycarbonylpiperidin-4-ylmethyl)(1-methyl-1H-imidazole-4-sulfonyl)amino]-N-(4-cyanophenyl)-N-(3-methyl-3H-imidazol-4-ylmethyl)propanamide], the inhibition at 0.05 µM in assay [3] worked out at 0%.
Consider `Cn1cnc(S(=O)(=O)N(CC2CCN(C(=O)OC(C)(C)C)CC2)[C@H]2CC[C@@H](N(Cc3cncn3C)c3ccc(C#N)cc3)CC2)c1` [10d, (±)-[N-(N-tert-Butoxycarbonylpiperidin-4-ylmethyl)-N-{cis-4-[(4-cyanophenyl)(3-methyl-3H-imidazol-4-ylmethyl)amino]cyclohexyl}]-1-methyl-1H-imidazole-4-sulfonamide], for which the IC50 in assay [1] worked out at 650 nM. In addition, the “Inhibition of PfFTase (%) 50 nM” value in assay [3] (50 nM inhibitor concentration) is “no inhibitory activity”. The inhibition at 0.05 µM in assay [3] worked out at 0%.

Usually inhibition stands for the share of the control response that was lost under treatment.
